Measured values as given in ChEMBL document CHEMBL2385004, “Development of flavonoid-based inverse agonists of the key signaling receptor US28 of human cytomegalovirus” (J Med Chem, 2013).
Calls of active or inactive are those of the source. The calls are words filed in the database; no cut-off is given here.

Test system: CHO
Assay: Cytotoxicity against CHO cells after 48 hrs by MTS assay
Type: cell-based
Conditions: Cricetulus griseus
How it was run: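 CHO cells plated at 10000 cells/mL and incubated overnight. Drug from DMSO stock added, final DMSO <1%. Incubated 48 h at 37 °C, 5% CO2, then MTS reagent for 4 h more. Absorbance read at 490 nm. Run in triplicate; IC50 taken from a plot of relative A490 vs drug concentration.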

| Structure (SMILES) | IC50 [µM] |
| --- | --- |
| COc1ccc(Br)cc1/C=C/C(=O)c1c(O)cccc1OC | 6.1 |
| COc1ccc(C)cc1-c1oc2ccccc2c(=O)c1O | 54.6 |
| CCOc1ccc(Br)cc1/C=C/C(=O)c1ccccc1O | 7.2 |
| COc1cc(Br)cc(/C=C/C(=O)c2ccccc2O)c1OC | 7.2 |
| COc1ccccc1-c1cc(=O)c2ccccc2o1 | 64.8 |
| CCOc1ccc(Cl)cc1/C=C/C(=O)c1ccccc1O | 6.8 |
| COc1ccccc1-c1cc(=O)c2c(O)cccc2o1 | > 100 |
| COc1ccc(Br)cc1-c1oc2cccc(OC)c2c(=O)c1O | 17.3 |
| CCOc1ccc(Cl)cc1-c1oc2ccccc2c(=O)c1O | > 100 |
| COc1ccc(Br)cc1-c1oc2ccccc2c(=O)c1O | 88.5 |
| COc1ccc(I)cc1-c1oc2ccccc2c(=O)c1O | 17.9 |
| COc1ccc(Br)cc1-c1cc(=O)c2ccccc2o1 | > 100 |
| COc1ccc(C)cc1/C=C/C(=O)c1ccccc1O | 14.2 |
| COc1ccc(Br)cc1/C=C/C(=O)c1ccccc1O | 8.7 |
| COc1ccc(Br)cc1/C=C/C(=O)c1ccc2ccccc2c1O | 15.6 |
| COc1ccccc1-c1cc(=O)c2c(OCc3ccccc3)cccc2o1 | 17.5 |
| COc1ccc(Br)cc1-c1cc(=O)c2c(OCc3ccccc3)cccc2o1 | 96.6 |
| COc1ccc(I)cc1/C=C/C(=O)c1ccccc1O | 6.7 |
| CCOc1ccc(Br)cc1-c1oc2ccccc2c(=O)c1O | 13.5 |
| COc1ccccc1-c1oc2ccccc2c(=O)c1O | > 100 |
| COc1ccccc1/C=C/C(=O)c1ccccc1O | 25.5 |
| COc1ccc(Br)cc1/C=C/C(=O)c1c(O)cccc1OCc1ccccc1 | 8.1 |
| COc1cc(OC)c(-c2oc3ccccc3c(=O)c2O)cc1Br | 18.3 |
| COc1ccc(Br)cc1C1CC(=O)c2ccccc2O1 (stereo unspecified) | 67.9 |
| COc1ccc(Br)cc1-c1cc(=O)c2c(O)cccc2o1 | 75.2 |
| COc1ccc(Cl)cc1/C=C/C(=O)c1ccccc1O | 8.4 |
| COc1cc(Br)cc(-c2oc3ccccc3c(=O)c2O)c1OC | > 100 |
| COc1ccc(Cl)cc1-c1oc2ccccc2c(=O)c1O | 25 |
| COc1cc(OC)c(/C=C/C(=O)c2ccccc2O)cc1Br | 16.9 |

Test system: not listed separately
Assay: Activation of MAPK signaling pathway in mock-transfected HEK293T cells at 10 uM after 20 to 24 hrs by luciferase-based Elk1 reporter gene assay relative to control
Type: cell-based
Conditions: Homo sapiens, HEK-293T
How it was run: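 HEK293T cells transiently transfected with 0.1 μg Elk1, 5 μg Luc and empty pcDNA3 (PathDetect trans Elk1 system). After 5 h, washed, seeded at 20,000 cells/well in DMEM, 1% FBS, 2 mM L-glutamine, 1% pen-strep, 1% DMSO. Compound at 10 μM; 37 °C, 5% CO2, 20−24 h. Bright-Glo luminescence; % effect = 100% × (treated/1% DMSO control luminescence) − 100%.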

| Structure (SMILES) | Activity [%] |
| --- | --- |
| COc1ccc(Br)cc1/C=C/C(=O)c1c(O)cccc1OC | 290 |
| COc1ccc(C)cc1-c1oc2ccccc2c(=O)c1O | 0 |
| CCOc1ccc(Br)cc1/C=C/C(=O)c1ccccc1O | -3 |
| COc1cc(Br)cc(/C=C/C(=O)c2ccccc2O)c1OC | -42 |
| COc1ccccc1-c1cc(=O)c2ccccc2o1 | 3 |
| CCOc1ccc(Cl)cc1/C=C/C(=O)c1ccccc1O | 33 |
| COc1ccccc1-c1cc(=O)c2c(O)cccc2o1 | 2 |
| COc1ccc(Br)cc1-c1oc2cccc(OC)c2c(=O)c1O | -1 |
| CCOc1ccc(Cl)cc1-c1oc2ccccc2c(=O)c1O | -17 |
| COc1ccc(Br)cc1-c1oc2ccccc2c(=O)c1O | -11 |
| COc1ccc(I)cc1-c1oc2ccccc2c(=O)c1O | -23 |
| COc1ccc(Br)cc1-c1cc(=O)c2ccccc2o1 | -17 |
| COc1ccc(C)cc1/C=C/C(=O)c1ccccc1O | -4 |
| COc1ccc(Br)cc1/C=C/C(=O)c1ccccc1O | -29 |
| COc1ccc(Br)cc1/C=C/C(=O)c1ccc2ccccc2c1O | 35 |
| COc1ccccc1-c1cc(=O)c2c(OCc3ccccc3)cccc2o1 | -40 |
| COc1ccc(Br)cc1-c1cc(=O)c2c(OCc3ccccc3)cccc2o1 | -3 |
| COc1ccc(I)cc1/C=C/C(=O)c1ccccc1O | 100 |
| CCOc1ccc(Br)cc1-c1oc2ccccc2c(=O)c1O | -31 |
| COc1ccccc1-c1oc2ccccc2c(=O)c1O | -1 |
| COc1ccccc1/C=C/C(=O)c1ccccc1O | 8 |
| COc1cc(OC)c(-c2oc3ccccc3c(=O)c2O)cc1Br | -17 |
| COc1ccc(Cl)cc1C1CC(=O)c2ccccc2O1 (stereo unspecified) | -14 |
| COc1ccc(Br)cc1C1CC(=O)c2ccccc2O1 (stereo unspecified) | -5 |
| COc1ccc(Br)cc1-c1cc(=O)c2c(O)cccc2o1 | -16 |
| COc1ccc(Cl)cc1/C=C/C(=O)c1ccccc1O | -30 |
| COc1cc(Br)cc(-c2oc3ccccc3c(=O)c2O)c1OC | -28 |
| COc1ccc(Cl)cc1-c1oc2ccccc2c(=O)c1O | 2 |
| COc1cc(OC)c(/C=C/C(=O)c2ccccc2O)cc1Br | 5 |

Test system: not listed separately
Assay: Inverse agonist activity at human cytomegalovirus US28 receptor transfected in HEK293T cells assessed as activation of MAPK signaling pathway at 10 uM after 20 to 24 hrs by luciferase-based Elk1 reporter gene assay relative to control
Type: cell-based
Conditions: Human betaherpesvirus 5, HEK-293T
How it was run: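 HEK293T transiently transfected with 0.1 μg Elk1, 5 μg Luc and 5 μg US28 vector (PathDetect trans Elk1), reading US28-driven MAPK/Elk1 signaling. After 5 h, seeded 20,000 cells/well in DMEM, 1% FBS, 2 mM L-glutamine, 1% pen-strep, 1% DMSO with compound; 37 °C, 5% CO2, 20−24 h. Bright-Glo luciferase luminescence vs no-compound control. Triplicates, 3−5 experiments; curves normalized, pooled, fitted by nonlinear regression.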

| Structure (SMILES) | Efficacy [%] | Activity |
| --- | --- | --- |
| COc1ccc(Br)cc1/C=C/C(=O)c1c(O)cccc1OC | -95 | – |
| COc1ccc(C)cc1-c1oc2ccccc2c(=O)c1O | -38 | – |
| CCOc1ccc(Br)cc1/C=C/C(=O)c1ccccc1O | -88 | – |
| COc1cc(Br)cc(/C=C/C(=O)c2ccccc2O)c1OC | -52 | – |
| COc1ccccc1-c1cc(=O)c2ccccc2o1 | – | inactive |
| CCOc1ccc(Cl)cc1/C=C/C(=O)c1ccccc1O | -76 | – |
| COc1ccccc1-c1cc(=O)c2c(O)cccc2o1 | – | inactive |
| COc1ccc(Br)cc1-c1oc2cccc(OC)c2c(=O)c1O | – | inactive |
| CCOc1ccc(Cl)cc1-c1oc2ccccc2c(=O)c1O | -41 | – |
| COc1ccc(Br)cc1-c1oc2ccccc2c(=O)c1O | – | inactive |
| COc1ccc(I)cc1-c1oc2ccccc2c(=O)c1O | – | inactive |
| COc1ccc(Br)cc1-c1cc(=O)c2ccccc2o1 | -55 | – |
| COc1ccc(C)cc1/C=C/C(=O)c1ccccc1O | 52 | – |
| COc1ccc(Br)cc1/C=C/C(=O)c1ccccc1O | -44 | – |
| COc1ccc(Br)cc1/C=C/C(=O)c1ccc2ccccc2c1O | -92 | – |
| COc1ccccc1-c1cc(=O)c2c(OCc3ccccc3)cccc2o1 | -49 | – |
| COc1ccc(Br)cc1-c1cc(=O)c2c(OCc3ccccc3)cccc2o1 | -89 | – |
| COc1ccc(I)cc1/C=C/C(=O)c1ccccc1O | -94 | – |
| CCOc1ccc(Br)cc1-c1oc2ccccc2c(=O)c1O | -41 | – |
| COc1ccccc1-c1oc2ccccc2c(=O)c1O | -19 | – |
| COc1ccccc1/C=C/C(=O)c1ccccc1O | 67 | – |
| COc1cc(OC)c(-c2oc3ccccc3c(=O)c2O)cc1Br | – | inactive |
| COc1ccc(Cl)cc1C1CC(=O)c2ccccc2O1 (stereo unspecified) | – | inactive |
| COc1ccc(Br)cc1C1CC(=O)c2ccccc2O1 (stereo unspecified) | – | inactive |
| COc1ccc(Br)cc1-c1cc(=O)c2c(O)cccc2o1 | – | inactive |
| COc1ccc(Cl)cc1/C=C/C(=O)c1ccccc1O | -58 | – |
| COc1cc(Br)cc(-c2oc3ccccc3c(=O)c2O)c1OC | – | inactive |
| COc1ccc(Cl)cc1-c1oc2ccccc2c(=O)c1O | -42 | – |
| COc1cc(OC)c(/C=C/C(=O)c2ccccc2O)cc1Br | -55 | – |

Test system: not listed separately
Assay: Inverse agonist activity at human cytomegalovirus US28 receptor transfected in HEK293T cells assessed as activation of MAPK signaling pathway after 20 to 24 hrs by luciferase-based Elk1 reporter gene assay
Type: cell-based, Human betaherpesvirus 5, HEK-293T
Conditions: Human betaherpesvirus 5, HEK-293T; read-out: EC50
How it was run: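 HEK293T cells transiently co-transfected with Elk1 (0.1 μg), Luc (5 μg) and US28 vector (5 μg); 5 h later washed, seeded at 20,000 cells/well in DMEM, 1% FBS, 2 mM L-glutamine, 1% penicillin-streptomycin, 1% DMSO with compound; 37 °C, 5% CO2, 20–24 h; BrightGlo luminescence. 3–5 experiments in triplicate, pooled normalized sigmoid fits give EC50 and efficacy.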

| Structure (SMILES) | EC50 [µM] |
| --- | --- |
| COc1ccc(Br)cc1/C=C/C(=O)c1c(O)cccc1OC | 6 |
| COc1ccc(C)cc1-c1oc2ccccc2c(=O)c1O | 1.78 |
| CCOc1ccc(Br)cc1/C=C/C(=O)c1ccccc1O | 5 |
| COc1cc(Br)cc(/C=C/C(=O)c2ccccc2O)c1OC | 6.7 |
| CCOc1ccc(Cl)cc1/C=C/C(=O)c1ccccc1O | 6.4 |
| CCOc1ccc(Cl)cc1-c1oc2ccccc2c(=O)c1O | 0.31 |
| COc1ccc(Br)cc1-c1cc(=O)c2ccccc2o1 | 8.1 |
| COc1ccc(C)cc1/C=C/C(=O)c1ccccc1O | 10 |
| COc1ccc(Br)cc1/C=C/C(=O)c1ccccc1O | 7.8 |
| COc1ccc(Br)cc1/C=C/C(=O)c1ccc2ccccc2c1O | 2.9 |
| COc1ccccc1-c1cc(=O)c2c(OCc3ccccc3)cccc2o1 | 7.3 |
| COc1ccc(Br)cc1-c1cc(=O)c2c(OCc3ccccc3)cccc2o1 | 3.5 |
| COc1ccc(I)cc1/C=C/C(=O)c1ccccc1O | 5.5 |
| CCOc1ccc(Br)cc1-c1oc2ccccc2c(=O)c1O | 0.8 |
| COc1ccccc1-c1oc2ccccc2c(=O)c1O | 4.6 |
| COc1ccccc1/C=C/C(=O)c1ccccc1O | 1.4 |
| COc1ccc(Cl)cc1/C=C/C(=O)c1ccccc1O | 7.8 |
| COc1ccc(Cl)cc1-c1oc2ccccc2c(=O)c1O | 1.32 |
| COc1cc(OC)c(/C=C/C(=O)c2ccccc2O)cc1Br | 4.9 |

Same assay, conditions: Human betaherpesvirus 5, HEK-293T; read-out: pEC50 (converted)

| Structure (SMILES) | EC50 [µM] |
| --- | --- |
| COc1ccc(Br)cc1/C=C/C(=O)c1c(O)cccc1OC | 6.03 |
| COc1ccc(C)cc1-c1oc2ccccc2c(=O)c1O | 1.78 |
| CCOc1ccc(Br)cc1/C=C/C(=O)c1ccccc1O | 5.01 |
| COc1cc(Br)cc(/C=C/C(=O)c2ccccc2O)c1OC | 6.61 |
| CCOc1ccc(Cl)cc1/C=C/C(=O)c1ccccc1O | 6.46 |
| CCOc1ccc(Cl)cc1-c1oc2ccccc2c(=O)c1O | 0.309 |
| COc1ccc(Br)cc1-c1cc(=O)c2ccccc2o1 | 8.13 |
| COc1ccc(Br)cc1/C=C/C(=O)c1ccccc1O | 7.76 |
| COc1ccc(Br)cc1/C=C/C(=O)c1ccc2ccccc2c1O | 2.88 |
| COc1ccccc1-c1cc(=O)c2c(OCc3ccccc3)cccc2o1 | 7.24 |
| COc1ccc(Br)cc1-c1cc(=O)c2c(OCc3ccccc3)cccc2o1 | 3.47 |
| COc1ccc(I)cc1/C=C/C(=O)c1ccccc1O | 5.5 |
| CCOc1ccc(Br)cc1-c1oc2ccccc2c(=O)c1O | 0.832 |
| COc1ccccc1-c1oc2ccccc2c(=O)c1O | 4.57 |
| COc1ccccc1/C=C/C(=O)c1ccccc1O | 1.45 |
| COc1ccc(Cl)cc1/C=C/C(=O)c1ccccc1O | 7.76 |
| COc1ccc(Cl)cc1-c1oc2ccccc2c(=O)c1O | 1.32 |
| COc1cc(OC)c(/C=C/C(=O)c2ccccc2O)cc1Br | 4.9 |

Same assay, conditions: hek-293t

| Structure (SMILES) | EC50 |
| --- | --- |
| COc1ccc(Br)cc1/C=C/C(=O)c1c(O)cccc1OCc1ccccc1 | ND(toxic) |
| COc1ccccc1/C=C/C(=O)c1c(O)cccc1OCc1ccccc1 | ND(toxic) |
